Results as given in publication PMC3063522 (Journal of agricultural and food chemistry, 2011).
In brackets after ≈: the same amount, converted by molar mass. Entries after “also recorded” stand apart in the source; their conditions may differ.

Experiments:
[1] = Cytotoxicity towards HL-60 cells in the antioxidant assay; type: cell-based; details: human, HL-60 promyelocytic leukemia cells
[2] = Cytotoxicity to RAW 264.7 cells in the iNOS assay; type: cell-based, mouse; details: mouse, RAW 264.7 macrophages
[3] = test system: mosquito larvae; experiment: Mosquito larvae toxicity bioassay; type: in vivo; details: Figure 4
Procedure, shortened: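 Larval toxicity bioassay, run in triplicate. Controls were untreated, DMSO-acetone carrier, and permethrin as the positive control.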

[4] = Cytotoxicity; type: cell-based; details: human, KB oral epidermal carcinoma cells
Procedure, shortened: (§1)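 Anti-proliferative assay run alongside four human tumour lines (SK-MEL, KB, BT-549, SK-OV-3) and two noncancerous kidney lines (Vero, LLC-PK11). Doxorubicin served as the positive control.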

[5] = Cytotoxicity; type: cell-based; details: pig, LLC-PK11 kidney epithelial cells
Procedure, shortened: as §1

[6] = Cytotoxicity; type: cell-based; details: human, SK-OV-3 ovary carcinoma cells
Procedure, shortened: as §1

[7] = Cytotoxicity; type: cell-based; details: African green monkey, Vero kidney fibroblasts
Procedure, shortened: as §1

[8] = Cytotoxicity; type: cell-based; details: human, SK-MEL malignant melanoma cells
Procedure, shortened: as §1

[9] = Cytotoxicity; type: cell-based; details: human, BT-549 breast ductal carcinoma cells
Procedure, shortened: as §1

[10] = test system: Phomopsis viticola; experiment: Antifungal broth dilution microbioassay, Phomopsis viticola; type: cell-based
Procedure, shortened: (§2)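 Broth microdilution adapted from the NCCLS M27-A yeast method for conidia-forming filamentous plant-pathogenic fungi. The commercial fungicide captan served as the internal standard in every assay. Means were compared by SAS analysis of variance with Fisher's protected LSD. For P. viticola and P. obscurans, activity was read at 120 and 144 h of incubation.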

[11] = test system: Botrytis cinerea; experiment: Antifungal broth dilution microbioassay, Botrytis cinerea; type: cell-based
Procedure, shortened: as §2

[12] = test system: adult A. aegypti female mosquitoes; experiment: Adult mosquito topical toxicity assay; type: in vivo; details: for Adult mosquito mortality rate ± SD: topical, 3.12 μg per insect, acetone/DMSO control gave 5.8±1.8%
[13] = test system: Phomopsis obscurans; experiment: Antifungal broth dilution microbioassay, Phomopsis obscurans; type: cell-based
Procedure, shortened: as §2

[14] = at the highest concentrations, Figure 2D
[15] = 120 and 144 h (from 120 to 144 h)

SMILES	IC50 [1] [µg/mL]	IC50 [2] [µg/mL]	Toxicity to mosquito larvae [3]	IC50 [4] [µg/mL]	IC50 [5] [µg/mL]	IC50 [6] [µg/mL]	IC50 [7] [µg/mL]	IC50 [8] [µg/mL]	IC50 [9] [µg/mL]	Antifungal activity against P. viticola [10, 14]	Growth inhibition of B. cinerea ([11]; 48 h)	Growth inhibition of B. cinerea ([11]; 72 h)	Antifungal activity against P. viticola ([10]; 144 h of incubation)	Adult mosquito mortality rate ± SD [12]	Antifungal activity against P. obscurans ([13]; 144 h of incubation)	Antifungal activity against P. obscurans [13, 15]	Antifungal activity against P. obscurans ([13]; 120 h)	Adult mosquito mortality ([12]; 6.25 μg/mosquito, positive standard) [%]
COc1cc(/C=C/c2ccccc2)cc(OC)c1 [Compound 18]	> 25	> 25	highest activity; also recorded: very low compared to the positive control permethrin	> 25	> 25	> 25	> 25	> 25	> 25									
CC(C)=CCC/C(C)=C/Cc1c(O)cc(/C=C/c2ccc(O)cc2O)cc1O [Compound 22, chlorophorin]	25 (≈ 65.7 µM)	9 (≈ 23.7 µM)		> 25	14.5 (≈ 38.1 µM)	> 25	15.5 (≈ 40.7 µM)	> 25	20 (≈ 52.6 µM)	appreciable activity	very high growth inhibition values	very high growth inhibition values						
COc1cc(O)cc(/C=C/c2ccccc2)c1 [Compound 19]	18 (≈ 79.5 µM)	12 (≈ 53 µM)	highest activity; also recorded: somewhat greater activity	> 25	> 25	> 25	> 25	> 25	> 25	appreciable activity								
CC1(C)C=Cc2c(O)cc(/C=C/c3ccc(O)cc3)cc2O1 [Compound 10, arahypin-5]	4.5 (≈ 15.3 µM)	16 (≈ 54.4 µM)		> 25	19.5 (≈ 66.2 µM)	> 25	> 25	17.5 (≈ 59.5 µM)	> 25				more fungicidal	5.8±1.8%	more fungicidal			
Oc1ccc(/C=C/c2ccccc2)cc1O [Compound 12]	> 25	> 25		> 25	> 25	> 25	> 25	> 25	> 25	essentially inactive	minimal activity	no activity						
CC(C)(O)C(O)Cc1cc(/C=C/c2cc(O)cc(O)c2)ccc1O (stereo not shown) [Compound 7, arahypin-2]	> 25	> 25		> 25	> 25	> 25	> 25	> 25	> 25					marginally active	extremely low	highest levels of inhibition	very high	
CC(C)/C=C/c1c(O)cc(/C=C/c2ccc(O)c(O)c2)cc1O [Compound 1, arachidin-1]	5.2 (≈ 16.6 µM)	8.3 (≈ 26.6 µM)		4.8 (≈ 15.4 µM)	2.8 (≈ 8.96 µM)	14.5 (≈ 46.4 µM)	12 (≈ 38.4 µM)	15 (≈ 48 µM)	4.8 (≈ 15.4 µM)					marginally active		did not exhibit any activity		
Oc1cccc(CCc2ccccc2)c1 [Compound 16]	17 (≈ 85.7 µM)	> 25	highest activity; also recorded: very low compared to the positive control permethrin	> 25	> 25	> 25	> 25	> 25	> 25	appreciable activity			statistically higher activity compared to 14					
CC1(C)C(C=C(Cl)Cl)C1C(=O)OCc1cccc(Oc2ccccc2)c1 (stereo not shown) [permethrin, reference compound]																		100
Oc1cc(O)cc(/C=C/c2ccccc2)c1 [Compound 11, pinosylvin]	18 (≈ 84.8 µM)	10.5 (≈ 49.5 µM)	significantly lower toxicity	13.8 (≈ 65 µM)	10.5 (≈ 49.5 µM)	17 (≈ 80.1 µM)	13 (≈ 61.2 µM)	12.5 (≈ 58.9 µM)	13 (≈ 61.2 µM)	essentially inactive	minimal activity	no activity						
COc1cccc(/C=C/c2ccc(O)cc2)c1 [Compound 13]	4 (≈ 17.7 µM)	19.5 (≈ 86.2 µM)	highest activity; also recorded: very low compared to the positive control permethrin	> 25	> 25	> 25	> 25	> 25	> 25	appreciable activity								
Oc1cccc(/C=C/c2ccccc2)c1 [Compound 14]	19 (≈ 96.8 µM)	22 (≈ 112 µM)	highest activity; also recorded: very low compared to the positive control permethrin	> 25	> 25	> 25	> 25	> 25	> 25									
CC(C)(O)C(O)Cc1c(O)cc(/C=C/c2ccccc2)cc1O (stereo not shown) [Compound 9, arahypin-4]	> 31.3	> 25		> 25	> 25	> 25	> 25	> 25	> 25					10±0.0%				
CC(C)/C=C/c1c(O)cc(/C=C/C2=CC(=O)OC2CC(=O)O)cc1O (stereo not shown) [Compound 4, SB-1]	> 25	> 25		> 25	> 25	> 25	> 25	> 25	> 25							did not exhibit any activity		
CC(C)(O)C(O)Cc1c(O)cc(/C=C/c2ccc(O)cc2)cc1O (stereo not shown) [Compound 8, arahypin-3]	> 25	> 25		> 25	> 25	> 25	> 25	> 25	> 25					marginally active				
COc1ccc(/C=C/c2cc(O)cc(O[C@@H]3O[C@H](CO)[C@@H](O)[C@H](O)[C@H]3O)c2)cc1O [Compound 23, rhapontin, reference compound]	20 (≈ 47.6 µM)	> 25	significantly lower toxicity	> 25	> 25	> 25	> 25	> 25	> 25			very high growth inhibition values						
COc1cccc(CCc2ccc(O)cc2)c1 [Compound 17]	9 (≈ 39.4 µM)	> 25		> 25	> 25	> 25	> 25	> 25	> 25									
COc1cccc2c1C(=O)c1c(O)c3c(c(O)c1C2=O)C[C@@](O)(C(=O)CO)C[C@@H]3O[C@H]1C[C@H](N)[C@H](O)[C@H](C)O1 [Doxorubicin, reference compound]	0.24 (≈ 0.442 µM)			1.45 (≈ 2.67 µM)	0.9 (≈ 1.66 µM)	1.3 (≈ 2.39 µM)	> 5	0.8 (≈ 1.47 µM)	1.35 (≈ 2.48 µM)									
CC(C)/C=C/c1c(O)cc(/C=C/c2ccccc2)cc1O [Compound 6, arahypin-1]	> 31.3	> 25		> 25	> 25	> 25	> 25	> 25	> 25				more fungicidal		more fungicidal	highest levels of inhibition		
C=C1C(=O)O[C@H]2[C@H]1CC/C(C)=C/CC[C@@]1(C)O[C@@H]21 [Parthenolide, reference compound]		13.5 (≈ 54.4 µM)																
Oc1ccc(/C=C/c2cccc(O)c2)cc1 [Compound 15, trans-3,4′-dihydroxystilbene]	4 (≈ 18.8 µM)	> 25		> 25	12 (≈ 56.5 µM)	> 25	19.5 (≈ 91.9 µM)	> 25	> 25									
CC(C)=CCc1c(O)cc(/C=C/c2ccccc2)cc1O [Compound 5, chiricanine A]	19 (≈ 67.8 µM)	13 (≈ 46.4 µM)	significantly lower toxicity	> 25	19.5 (≈ 69.6 µM)	> 25	> 25	20 (≈ 71.3 µM)	> 25				more fungicidal	6.7±5.8%	more fungicidal; also recorded: very high	highest levels of inhibition		
